# Assays:
# [1] = previous work; cited from earlier work
# [2] = symmetric TriPPPro-compounds, PB pH 7.3; cited from earlier work
# HIV‐2 = assay type: cell-based; conditions: CEM-TK(-), read-out: EC50 CEM/TK− HIV‐1
# In short: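 CEM/TK⁻ cells (~3×10⁵ cells/mL) were infected with HIV‑1(III_B) or HIV‑2(ROD) at 100 CCID₅₀/mL and cultured with serial dilutions of test compound. After 4–5 days at 37 °C in humidified CO₂, giant (syncytium) cell formation was scored microscopically. EC50 is the concentration that halves giant cell formation. Values are mean ±SD of n=2–3 independent experiments.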
# [3] = Cytotoxicity: inhibition of CD4+ T-cell; assay type: cell-based; conditions: human, CEM/0 cells (CD4+ T cells)
EC50 (HIV‐2) [µM],Molecule,half-life in CEM/0 cell extracts (t1/2) [1] [h],half-life in PB (t1/2) [2] [h],CC50 [3] [µM]
–,"γ‐(AB−C4,AB−C4)‐d4TTP",0.43,22,–
–,"CCCCCCCCCC(=O)Oc1ccc(COP(=O)(OCc2ccc(OC(=O)CCCCCCCCC)cc2)OP(=O)(O)OP(=O)(O)OC[C@@H]2C=C[C@H](n3cc(C)c(=O)[nH]c3=O)O2)cc1 [γ‐(AB−C9,AB−C9)‐d4TTP]",2.8,44,–
> 50,"Cc1cn([C@H]2C=C[C@@H](CO)O2)c(=O)[nH]c1=O [d4T 1, 3'‐deoxy‐2',3'‐didehydrothymidine]",–,–,> 50

# From article PMC7894357 (Chemmedchem, 2020)
